Test results as given in ChEMBL document CHEMBL1165934, “Synthesis and in vitro toxicity of 4-MTA, its characteristic clandestine synthesis byproducts and related sulfur substituted alpha-alkylthioamphetamines” (Bioorg Med Chem, 2010).

Experiments:
[1] = system: HEK293; assay: Cytotoxicity against human HEK293 cells over expressing human NET assessed as cell viability after 48 hrs by neutral red assay; type: cell-based; details: HEK293, 48 h
How it was run: (§1)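 Stably transfected HEK293 lines, passage ≤30, kept in DMEM with 10% FBS, 2 mM L-glutamine and Geneticin. Cells seeded at 5x10^4/well and grown to sub-confluence (24-36h), then exposed 48h. Neutral red uptake for 3 ± 1 h, then ethanol/acetic acid solubilisation, A540 minus 690 nm. Viability taken relative to vehicle. Range 1 µM-1 mM, 4 concentrations in triplicate on two independent days. pEC50 from sigmoidal fit (Hill slope 1).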

[2] = system: PC-12; assay: Cytotoxicity against rat PC12 cells assessed as cell viability at 1 mM after 48 hrs by neutral red assay; type: cell-based; details: pc-12, 48 h, 1000 µM
How it was run: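 Undifferentiated PC-12 cells (rat pheochromocytoma) were seeded at 5x10^4 on collagen and differentiated for seven days with 100 ng/ml NGF in low-serum DMEM/F12. They were then exposed for 48 h to single concentrations. Neutral red staining lasted 3 ± 1 h, with absorbance at 540 nm (690 nm background). Viability was taken as % of vehicle, and each concentration was compared with untreated cells by one-way ANOVA.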

[3] = system: HEK293; assay: Cytotoxicity against human HEK293 cells over expressing human SERT assessed as cell viability after 48 hrs by neutral red assay; type: cell-based; details: HEK293, 48 h; how it was run: as §1
[4] = system: PC-12; assay: Cytotoxicity against rat PC12 cells assessed as cell viability after 48 hrs by neutral red assay; type: cell-based; details: PC-12, 48 h
How it was run: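 PC-12 (rat pheochromocytoma) cells on collagen were differentiated 7 days with 100 ng/ml NGF in low-serum DMEM/F12. Seeded at 5x10^4/well, then exposed 48h. Neutral red uptake for 3 ± 1 h, solubilised, A540 (690 nm background). Viability taken against vehicle. Tested 1 µM-1 mM, 4 concentrations in triplicate on two independent days. pEC50 by sigmoidal non-linear regression (Hill slope 1).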

[5] = system: HEK293; assay: Cytotoxicity against human HEK293 cells over expressing human DAT assessed as cell viability after 48 hrs by neutral red assay; type: cell-based; details: HEK293, 48 h; how it was run: as §1
[6] = system: SH-SY5Y; assay: Cytotoxicity against human SH-SY5Y cells assessed as cell viability after 48 hrs by neutral red assay; type: cell-based
How it was run: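 SH-SY5Y grown in DMEM/F12 (1:1) with 10% FBS, 1 mM pyruvate, 2 mM glutamine and 0.1 mM non-essential amino acids, at 37 °C. Seeded 5x10^4 cells/well, treated 48 h, then neutral red uptake for 3 ± 1 h. Absorbance read at 540 nm (690 nm background). Viability was expressed as % of vehicle-treated cells. pEC50 came from a nonlinear sigmoidal fit (Hill slope 1), with 4 concentrations in triplicate on two separate days.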

[7] = system: HEK293; assay: Cytotoxicity against human HEK293 cells assessed as cell viability after 48 hrs by neutral red assay; type: cell-based; details: HEK293, 48 h
How it was run: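 HEK293 cells grown in DMEM with 10% FBS and 2 mM L-glutamine. Seeded at 5x10^4 cells/well and grown to sub-confluence (24-36 h), then exposed 48 h. Neutral red dye was added for 3 ± 1 h, then solubilised in 50% ethanol-1% acetic acid. A540 read with A690 background. Viability was taken as % of vehicle. pEC50 came from a sigmoidal fit (Hill slope 1) over 4 concentrations, triplicate, two independent days.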

[8] = Selectivity ratio of IC50 for SERT to IC50 for NET
[9] = Selectivity ratio of IC50 for SERT to IC50 for DAT
[10] = molecular target: Sodium-dependent serotonin transporter (Homo sapiens, UniProt P31645); assay: Binding affinity to human SERT
Sodium-dependent serotonin transporter, sequence (P31645 whole entry): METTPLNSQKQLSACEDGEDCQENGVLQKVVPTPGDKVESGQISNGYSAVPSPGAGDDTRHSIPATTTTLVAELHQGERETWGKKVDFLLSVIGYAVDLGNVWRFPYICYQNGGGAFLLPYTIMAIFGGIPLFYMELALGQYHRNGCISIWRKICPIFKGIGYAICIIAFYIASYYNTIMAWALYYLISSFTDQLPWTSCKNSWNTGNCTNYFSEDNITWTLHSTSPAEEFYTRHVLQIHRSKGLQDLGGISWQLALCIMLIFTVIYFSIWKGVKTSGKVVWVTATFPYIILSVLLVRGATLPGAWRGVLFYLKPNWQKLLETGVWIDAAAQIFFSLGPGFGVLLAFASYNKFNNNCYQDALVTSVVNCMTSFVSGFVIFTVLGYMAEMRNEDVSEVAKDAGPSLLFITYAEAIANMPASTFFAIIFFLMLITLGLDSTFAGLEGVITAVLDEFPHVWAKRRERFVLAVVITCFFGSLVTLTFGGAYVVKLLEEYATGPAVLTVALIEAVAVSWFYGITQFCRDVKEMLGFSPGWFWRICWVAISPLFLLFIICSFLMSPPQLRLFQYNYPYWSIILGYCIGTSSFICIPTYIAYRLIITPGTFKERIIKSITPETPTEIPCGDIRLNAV

| SMILES | EC50 [1] [µM] | Activity [2] | EC50 [3] [µM] | EC50 [4] [µM] | EC50 [5] [µM] | EC50 [6] [µM] | EC50 [7] [µM] | Ratio IC50 [8] | Ratio IC50 [9] | IC50 [10] [µM] |
| --- | --- | --- | --- | --- | --- | --- | --- | --- | --- | --- |
| CSc1ccc(CC(N)Cc2ccc(SC)cc2)cc1 | 126 | Toxic | 24.5 | 631 | 25.1 | 18.6 | 22.4 | – | – | – |
| CSc1ccc(CC(Cc2ccc(SC)cc2)NC(C)=O)cc1 | 25.7 | Non-toxic | 38.9 | 4170 | 83.2 | 603 | 50.1 | – | – | – |
| CCNC(Cc1ccc(SC)cc1)Cc1ccc(SC)cc1 | 263 | Toxic | 25.7 | 229 | 26.9 | 13.8 | 17 | – | – | – |
| CSc1ccc(C/C(C)=N/O)cc1 | 1740 | Toxic | 214 | 776 | 67.6 | 339 | 3020 | – | – | – |
| CCC(Cc1ccc(SC)cc1)NC (configuration not stated) | 66.1 | – | 55 | – | 417 | – | – | – | – | – |
| CNC(C)Cc1ccc2c(c1)OCO2 (configuration not stated) [MIDOMAFETAMINE] | 1550 | – | 490 | – | 1950 | – | – | – | – | – |
| CSc1ccc(CC(C)NC(C)Cc2ccc(SC)cc2)cc1 (configuration not stated) | 25.1 | – | 25.7 | 27.5 | 26.3 | 22.4 | 16.2 | – | – | – |
| CSc1ccc(CC(C)NC=O)cc1 (configuration not stated) | 372 | Non-toxic | 1350 | > 10000 | 2290 | > 10000 | 2880 | – | – | – |
| CSc1ccc(CC(Cc2ccc(SC)cc2)NC=O)cc1 | 457 | – | 50.1 | 38 | 87.1 | 32.4 | – | – | – | – |
| CSc1ccc(CC(C)N)cc1 (configuration not stated) [4-METHYLTHIOAMPHETAMINE] | 22.4 | – | 22.4 | 295 | 41.7 | 513 | – | 2370 | 3070 | – |
| CC(N)Cc1ccc2c(c1)OCO2 (configuration not stated) [TENAMFETAMINE] | 589 | – | 692 | – | 5890 | – | – | – | – | 0.478 |
| CCc1nc(Cc2ccc(SC)cc2)c(C)cc1-c1ccc(SC)cc1 | 29.5 | – | 34.7 | 29.5 | 26.9 | 178 | 18.6 | – | – | – |
| CSc1ccc(Cc2ccncn2)cc1 | 63.1 | – | 16.6 | 67.6 | 11.7 | 2950 | 9.33 | – | – | – |
| CCC(Cc1ccc(SC)cc1)NC=O (configuration not stated) | 79.4 | Toxic | 64.6 | 741 | 1120 | > 10000 | 61.7 | – | – | – |
